Results on 1 compound are retold here after ChEMBL document CHEMBL1649583 (Antimicrob Agents Chemother, 2009).

Data set [1] deals with Homo sapiens. Description: Absorption rate constant in human adults with pulmonary tuberculosis at 600 mg administered daily for 7 days. The data set is classed as ADME, organism-based. To be noted: in vivo, 168 h. Summed up: (§1)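 Adults with pulmonary TB (once daily n=10, twice daily n=9) fasted overnight before the fifth morning dose. Plasma was drawn at steady state predose and 1, 2, 4, 8, 12, 18 and 24 h after dosing, stored at -80°C, and assayed by validated HPLC (standards 0.5–30 μg/ml). ka comes from a one-compartment NPAG population model fitted per regimen, reported as the median of individual Bayesian estimates.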

Data set [2] in a line: Elimination rate constant in human adults with pulmonary tuberculosis at 600 mg administered daily for 7 days. To be noted: in vivo. The data set is classed as ADME, organism-based. In outline: (§2)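 Plasma was drawn at steady state, predose and at 1, 2, 4, 8, 12, 18 and 24 h, and stored at -80°C. Assay was validated HPLC with 0.5–30 μg/ml standards. A one-compartment population model (NPAG) gave median individual Bayesian estimates; other parameters came from standard equations.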

Data set [3] is described as follows: Elimination half life in human adults with pulmonary tuberculosis at 600 mg administered daily for 7 days. It is filed as ADME, organism-based. Particulars: in vivo, read-out: beta t1/2 (converted). In outline: as §2
Data set [4] in a line: Apparent oral clearance in human adults with pulmonary tuberculosis at 600 mg administered daily for 7 days. It is filed as ADME, organism-based. Particulars: in vivo. In outline:
as §2

Data set [5] can be described thus: Cmax in human adults with pulmonary tuberculosis at 600 mg administered daily for 7 days. The data set is classed as ADME, organism-based. To be noted: in vivo. Set-up: dose 600 mg. In outline: as §2
The nature of data set [6]: Tmax in human adults with pulmonary tuberculosis at 600 mg administered daily for 7 days. It is filed as ADME, organism-based. Particulars: in vivo. Summed up: as §2
For data set [7], the system named is Homo sapiens. Description: Absorption rate constant in human adults with pulmonary tuberculosis at 600 mg administered twice daily for 7 days. It is filed as ADME, organism-based. To be noted: in vivo, 168 h. Summed up: as §1
Data set [8] can be described thus: Elimination rate constant in human adults with pulmonary tuberculosis at 600 mg administered twice daily for 7 days. The data set is classed as ADME, organism-based. To be noted: in vivo. In outline:
as §2

A short description of data set [9]: Elimination half life in human adults with pulmonary tuberculosis at 600 mg administered twice daily for 7 days. It is filed as ADME, organism-based. To be noted: in vivo, read-out: beta t1/2 (converted). In outline:
as §2

A short description of data set [10]: Apparent oral clearance in human adults with pulmonary tuberculosis at 600 mg administered twice daily for 7 days. The data set is classed as ADME, organism-based. To be noted: in vivo. Summed up:
as §2

Data set [11] in a line: Cmax in human adults with pulmonary tuberculosis at 600 mg administered twice daily for 7 days. The data set is classed as ADME, organism-based. Set-up: dose 600 mg. Particulars: in vivo. Summed up: as §2
The nature of data set [12]: Tmax in human adults with pulmonary tuberculosis at 600 mg administered twice daily for 7 days. The data set is classed as ADME, organism-based. Particulars: in vivo. In outline: as §2
Data set [13] relates to Mycobacterium tuberculosis. Description: Antimicrobial activity against Mycobacterium tuberculosis in human adults with pulmonary tuberculosis at 600 mg administered daily for 7 days. The data set is classed as functional. To be noted: 168 h.
In data set [14] the test system is Mycobacterium tuberculosis. Nature of the data set: Antimicrobial activity against Mycobacterium tuberculosis in human adults with pulmonary tuberculosis at 600 mg administered twice for 7 days. It is filed as functional. Particulars: 168 h.
The nature of data set [15]: Cmax in human adults with pulmonary tuberculosis at 600 mg administered once daily for 5 days. The data set is classed as ADME, organism-based. Set-up: dose 600 mg. To be noted: in vivo. In outline: as §2
Data set [16] in a line: fT>MIC in human adults with pulmonary tuberculosis at 600 mg administered once daily for 5 days. The data set is classed as functional. In outline: (§3)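 Steady-state plasma profiles after the fifth 600 mg dose, given once or twice daily, were fitted with a one-compartment population model. Concentrations were corrected to free drug assuming 31% protein binding. MIC came from each patient's pretreatment sputum isolate, tested by Bactec 460 and on Middlebrook 7H-10 agar. The result is the percent of the dosing interval with free drug above MIC.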

Data set [17] can be described thus: Cmax in human adults with pulmonary tuberculosis at 600 mg administered twice daily for 5 days. The data set is classed as ADME, organism-based. Set-up: dose 600 mg. Particulars: in vivo. In outline:
as §2

A short description of data set [18]: fT>MIC in human adults with pulmonary tuberculosis at 600 mg administered twice daily for 5 days. The data set is classed as functional. In outline: as §3

In brackets after ≈: the same amount, converted by molar mass.

By CL/F is commonly meant clearance divided by bioavailability, as obtained after extravascular dosing. A word on the Cmax: it is the highest concentration seen after dosing. As a reminder, the Tmax is the time at which the peak concentration occurs. By MIC is commonly meant the smallest concentration in the dilution series that meets the test's criterion for growth inhibition. High values mean weaker potency, low ones greater potency. For the compound `CC(=O)NC[C@H]1CN(c2ccc(N3CCOCC3)c(F)c2)C(=O)O1` [LINEZOLID], the ka with Homo sapiens [1] came out at 1.5 h⁻¹; in the data set with Homo sapiens [7], 2.7 h⁻¹. Further, the k el at 168 h in [2] and in data set [8] was 5.56e-05 s⁻¹ throughout. Further, the half-life in data set [3] is 2.9 h; in data set [9] it was 4.6 h. For the same compound, the results for the apparent clearance (CL/F) in [4] and in data set [10] were 118 mL/min and 80 mL/min, respectively. In addition, the Cmax in data set [5] was 14900 ng/mL; in data set [11], 19400 ng/mL; in [15] it was 10300 ng/mL; in data set [17] it was 13400 ng/mL. The Tmax in [6] amounted to 1.5 h; in data set [12], 1 h. For the same compound, the results for the MIC in data set [13] and in data set [14] were 1 µg/mL (≈ 2.96 µM) and 0.5 µg/mL (≈ 1.48 µM), respectively. The entries for the “fT>MIC” value in data set [16] and in data set [18] were 62.8% and 100%, respectively.
